≈ marks a conversion by molar mass, not a printed value. Like-named read-outs stand apart in the source and are kept apart here.
Columns and labels:
[1] = molecular target: Collagenase type V from Clostridium histolyticum; assay: Collagenase inhibition assay; format: biochemical; details: for IC50: incubation 37°C 10 min, reaction monitored 30 min; for inhibition rate: initial concentration 50 μg/mL
Procedure, shortened: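 Clostridium histolyticum collagenase (100 μg/mL initial) in 10 mM Tris-HCl pH 7.3 preincubated 10 min with test compound (1% DMSO final). MCA-Pro-Leu-Ala-Nva-DNP-Dap-Ala-Arg-NH2 (55.55 μg/mL initial) then added. Fluorescence ex 320/em 400 nm read at endpoint, or every 5 min over 30 min for AUC. Serial dilutions in triplicate, blank per concentration, % inhibition versus buffer control. Km by Lineweaver-Burk, substrate 4.17–166.67 μg/mL initial.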

collagenase = details: cited from earlier work

Compound: c1cnc2c(c1)ccc1cccnc12 [1,10-phenanthroline]
- IC50 ([1]; final concentration): 42.86 µg/mL
- IC50 ([1]; mean ± SD (n=3)): 238 ± 3.4 µM
- IC50 described in literature (collagenase; ref [16]): 70.4 µg/mL (≈ 391 µM)

Compound: O=C(O[C@@H]1Cc2c(O)cc(O)cc2O[C@@H]1c1cc(O)c(O)c(O)c1)c1cc(O)c(O)c(O)c1 [epigallocatechingallate]
- IC50 (collagenase; ref [15]): 114 µg/mL (≈ 249 µM)

Compound: COC1=C(NCC(=O)O)CC(O)(CO)CC1=N (stereo not shown) [palythine]
- IC50 ([1]; final concentration): 38.82 µg/mL
- IC50 ([1]; mean ± SD (n=3)): 159 ± 3.2 µM

Compound: CC(C)C[C@H](NP(=O)(O)O[C@@H]1O[C@@H](C)[C@H](O)[C@@H](O)[C@H]1O)C(=O)N[C@@H](Cc1c[nH]c2ccccc12)C(=O)O [phosphoramidon]
- IC50, kinetic reading mode (AUC) ([1]; AUC 0-30 min, n=3): 11.95 μg/mL ± 1.28
- IC50, endpoint reading mode ([1]; endpoint reading at 30 min, n=3): 11.07 μg/mL ± 0.95
- IC50 ([1]; mean ± SD (n=3)): 18.8 ± 1.6 µM
- inhibition rate ([1]; reaction temperature 30°C): 53.4%
- inhibition rate ([1]; reaction temperature 37°C): 53.4%
- inhibition rate ([1]; room temperature (RT)): 49.1%

Compound: COC1=C(NCC(=O)O)CC(O)(CO)CC1=N[C@H](C(=O)O)[C@@H](C)O (stereo partly shown) [porphyra]
- IC50 ([1]; final concentration): 37.73 µg/mL
- IC50 ([1]; mean ± SD (n=3)): 106 ± 2.3 µM

Compound: COC1=C(NCC(=O)O)C[C@@](O)(CO)C/C1=N\[C@@H](CO)C(=O)O [shinorine]
- IC50 ([1]; final concentration): 34.42 µg/mL
- IC50 ([1]; mean ± SD (n=3)): 104 ± 3.7 µM

Compound: MCA-Pro-Leu-Ala-Nva-DNP-Dap-Ala-Arg-NH2 [MMP-2 fluorogenic substrate]
- maximum velocity (Vmax) ([1]; Lineweaver Burk plot, enzyme 100 μg/mL (initial)): 212.76 µmol/min
- Km ([1]; read-out: Km (final), Lineweaver Burk plot, final concentration): 12.9 µM
- Km ([1]; read-out: Michaelis Menten constant (Km), Lineweaver Burk plot, enzyme 100 μg/mL (initial), initial substrate concentration): 51.7 µM
